# Measured values as given in ChEMBL document CHEMBL2424628, “Discovery of potent and selective nonsteroidal indazolyl amide glucocorticoid receptor agonists” (Bioorg Med Chem Lett, 2013).
# Key:
# Assay type in all cases: cell-based
# [1] = molecular target: T1, Mineralocorticoid receptor (Homo sapiens, UniProt P08235); assay: Agonist activity at mineralocorticoid receptor in human A549 cells
# T1 sequence (P08235 whole entry): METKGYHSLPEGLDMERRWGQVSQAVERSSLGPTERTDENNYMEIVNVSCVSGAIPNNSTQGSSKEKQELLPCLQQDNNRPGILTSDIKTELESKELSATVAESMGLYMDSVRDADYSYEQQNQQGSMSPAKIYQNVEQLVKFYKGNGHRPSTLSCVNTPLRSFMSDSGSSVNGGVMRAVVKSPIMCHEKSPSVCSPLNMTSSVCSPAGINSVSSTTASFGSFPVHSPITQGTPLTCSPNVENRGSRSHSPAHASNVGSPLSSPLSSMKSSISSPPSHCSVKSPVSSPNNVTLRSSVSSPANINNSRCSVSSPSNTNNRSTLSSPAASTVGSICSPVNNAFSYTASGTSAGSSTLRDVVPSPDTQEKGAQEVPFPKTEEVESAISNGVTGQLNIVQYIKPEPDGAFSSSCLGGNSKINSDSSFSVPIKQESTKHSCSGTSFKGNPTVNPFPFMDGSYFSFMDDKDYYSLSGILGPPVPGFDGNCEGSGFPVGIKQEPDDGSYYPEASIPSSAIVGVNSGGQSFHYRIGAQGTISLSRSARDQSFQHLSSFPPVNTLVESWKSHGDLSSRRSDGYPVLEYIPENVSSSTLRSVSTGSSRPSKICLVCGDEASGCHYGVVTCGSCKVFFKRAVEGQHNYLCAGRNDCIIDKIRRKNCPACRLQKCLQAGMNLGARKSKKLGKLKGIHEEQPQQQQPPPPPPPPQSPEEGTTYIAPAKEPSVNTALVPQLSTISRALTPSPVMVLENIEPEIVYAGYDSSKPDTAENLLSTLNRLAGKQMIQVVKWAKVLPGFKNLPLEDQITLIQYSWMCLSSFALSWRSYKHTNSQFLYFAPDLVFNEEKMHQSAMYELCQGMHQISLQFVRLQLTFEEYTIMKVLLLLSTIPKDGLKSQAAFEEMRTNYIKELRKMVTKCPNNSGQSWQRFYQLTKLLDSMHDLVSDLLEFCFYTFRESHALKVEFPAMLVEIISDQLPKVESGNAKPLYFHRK
# Outline: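 Cellular agonist assay in an A549 line with aldosterone as positive control. EC50 taken relative to % maximal efficacy. Means of duplicate experiments.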
# [2] = molecular target: T2, Glucocorticoid receptor (Homo sapiens) (UniProt P04150); assay: Transactivation of glucocorticoid receptor ligand binding domain (unknown origin) transfected in human HeLa cells assessed as activation of NP-1 by GAL4 luciferase reporter gene assay relative to dexamethasone
# T2 sequence (whole entry): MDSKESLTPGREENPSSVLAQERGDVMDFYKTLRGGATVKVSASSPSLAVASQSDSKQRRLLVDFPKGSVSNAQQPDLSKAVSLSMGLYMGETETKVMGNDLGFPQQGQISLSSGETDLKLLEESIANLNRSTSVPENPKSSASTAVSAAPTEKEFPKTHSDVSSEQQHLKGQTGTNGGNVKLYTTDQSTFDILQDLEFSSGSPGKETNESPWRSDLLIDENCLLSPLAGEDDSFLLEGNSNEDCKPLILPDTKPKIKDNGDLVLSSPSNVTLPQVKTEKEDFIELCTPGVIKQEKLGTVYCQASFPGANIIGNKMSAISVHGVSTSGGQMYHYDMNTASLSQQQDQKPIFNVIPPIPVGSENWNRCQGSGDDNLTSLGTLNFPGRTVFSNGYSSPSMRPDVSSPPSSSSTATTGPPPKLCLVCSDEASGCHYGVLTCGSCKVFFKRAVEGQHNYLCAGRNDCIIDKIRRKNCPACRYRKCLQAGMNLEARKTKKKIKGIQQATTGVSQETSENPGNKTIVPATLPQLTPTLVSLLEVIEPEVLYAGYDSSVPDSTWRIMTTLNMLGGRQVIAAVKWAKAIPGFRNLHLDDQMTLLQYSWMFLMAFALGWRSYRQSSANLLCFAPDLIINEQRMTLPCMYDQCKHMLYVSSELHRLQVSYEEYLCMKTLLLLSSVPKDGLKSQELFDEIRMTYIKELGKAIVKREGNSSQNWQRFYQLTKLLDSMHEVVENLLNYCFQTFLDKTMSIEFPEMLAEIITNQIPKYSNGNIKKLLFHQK
# Outline: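 HeLa line (NP-1) stably transfected with a GR ligand binding domain chimera in a GAL4 luciferase reporter system, run in agonist mode. Direct GR-LBD activation read as increased luciferase activity. Means of two or more experiments in triplicate.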
# Glucocorticoid receptor [3] = molecular target: T3, Glucocorticoid receptor (Homo sapiens, UniProt P04150); assay: Transactivation of glucocorticoid receptor ligand binding domain (unknown origin) transfected in human HeLa cells assessed as activation of NP-1 by GAL4 luciferase reporter gene assay
# T3 sequence (P04150 whole entry): T2 sequence (whole entry)
# [4] = molecular target: T2, Glucocorticoid receptor (Homo sapiens); assay: Agonist activity at glucocorticoid receptor in human A549 cells assessed as inhibition of IL-1beta-induced NF-kappaB dependent E-selectin activation by luciferase reporter gene assay relative to dexamethasone
# Glucocorticoid receptor [5] = molecular target: T3, Glucocorticoid receptor; assay: Agonist activity at glucocorticoid receptor in human A549 cells assessed as inhibition of PMA-induced AP-1 activation by luciferase reporter gene assay
# Glucocorticoid receptor [6] = molecular target: T3, Glucocorticoid receptor; assay: Agonist activity at glucocorticoid receptor in human A549 cells assessed as inhibition of IL-1beta-induced NF-kappaB dependent E-selectin activation by luciferase reporter gene assay
structure (smiles),measurement,setting,value
CC(C)(C(=O)Nc1nncs1)[C@@H](c1ccccc1)c1ccc2c(cnn2-c2ccc(F)cc2)c1,EC50,[1],> 5000 nM
same,Efficacy,[2],106%
same,EC50,Glucocorticoid receptor [3],5.8 nM
same,Efficacy,[4],86%
same,EC50,Glucocorticoid receptor [5],2.4 nM
same,EC50,Glucocorticoid receptor [6],4 nM
CC(C)(C(=O)Nc1nncs1)[C@H](c1ccccc1)c1ccc2c(cnn2-c2ccc(F)cc2)c1,EC50,[1],> 5000 nM
same,EC50,Glucocorticoid receptor [5],92 nM
